# In ChEMBL document CHEMBL4373712, “Bioactivatable Pseudotripeptidization of Cyclic Dipeptides To Increase the Affinity toward Oligopeptide Transporter 1 for Enhanced Oral Absorption: An Application to Cyclo(l-Hyp-l-Ser) (JBP485)” (J Med Chem, 2019):
# Active and inactive are the calls of the source. No cut-off for these calls is given here.
# Legend:
# [1] = Tmax in Sprague-Dawley rat assessed as JBP485 level at 12 mg/kg equiv of JBP485 administered orally by UPLC-MS/MS analysis; format: ADME, organism-based; conditions: in vivo, po
# Procedure, shortened: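 Fasted male SD rats (200–250 g), oral 12 mg/kg (prodrugs calculated as JBP485). Jugular blood 0.083–10 h, centrifuged, plasma JBP485 by UPLC-MS/MS; n=6.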
# Rattus norvegicus [2] = assay: (§1) Anti-hepatitis activity in ANIT-induced Sprague-Dawley rat model of liver injury assessed as reduction in hepatocellular edema at 3.125 to 25 mg/kg, po administered 30 mins prior to ANIT challenge and subsequent dosing at 8, 22, 32, and 46 hrs post ANIT challenge and measured 48 hrs post ANIT challenge by H and E staining-based assay; format: functional, organism-based
# Procedure, shortened: (§2)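 ANIT 50 mg/kg ip liver-injury model in male SD rats, 6 per group. Oral or ip treatment at 30 min before and 8, 22, 32 and 46 h after ANIT. Liver excised at 48 h, fixed in 4% formalin, stained with H&E, and examined microscopically for hepatocellular edema and necrosis.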
# [3] = target: T1, Solute carrier family 15 member 1 (Homo sapiens, UniProt P46059); assay: Substrate activity at PEPT1 in human Caco2 cells assessed as protein-mediated drug uptake at 0.5 mM measured after 10 mins in pH 7.4 HBSS buffer by UPLC-MS/MS analysis; format: ADME, cell-based; conditions: caco-2, pH 7.4, 10 min, 500 µM
# T1 sequence (P46059 whole entry): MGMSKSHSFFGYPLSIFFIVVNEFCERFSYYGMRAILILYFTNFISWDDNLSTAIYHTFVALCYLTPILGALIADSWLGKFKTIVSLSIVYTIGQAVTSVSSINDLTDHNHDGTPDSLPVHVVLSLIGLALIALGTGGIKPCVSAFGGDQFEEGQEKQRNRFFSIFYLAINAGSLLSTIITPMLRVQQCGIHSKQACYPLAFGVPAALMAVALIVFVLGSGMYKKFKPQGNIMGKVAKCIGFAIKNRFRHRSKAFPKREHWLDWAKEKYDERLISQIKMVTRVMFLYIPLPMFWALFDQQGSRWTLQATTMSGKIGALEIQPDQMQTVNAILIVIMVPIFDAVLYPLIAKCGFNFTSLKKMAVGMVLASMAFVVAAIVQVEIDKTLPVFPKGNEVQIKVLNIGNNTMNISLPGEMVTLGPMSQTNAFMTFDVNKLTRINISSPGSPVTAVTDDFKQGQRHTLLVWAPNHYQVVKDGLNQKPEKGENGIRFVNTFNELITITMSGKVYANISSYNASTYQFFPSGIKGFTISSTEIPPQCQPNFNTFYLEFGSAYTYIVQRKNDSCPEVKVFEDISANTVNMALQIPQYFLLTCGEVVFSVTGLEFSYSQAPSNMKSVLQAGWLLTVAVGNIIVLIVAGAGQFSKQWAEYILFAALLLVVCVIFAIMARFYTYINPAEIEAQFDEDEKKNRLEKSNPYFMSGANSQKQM
# Procedure, shortened: (§3)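 Caco-2 cells incubated 10 min with 0.5 mM compound in HBSS at pH 6.0 or pH 7.4, washed three times in ice-cold PBS pH 7.4, homogenised. Protein by DC assay; drug by UPLC-MS/MS; n=3.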
# [4] = Half life in pH 5.8 phosphate buffer at 5 mM by HPLC analysis; format: physicochemical
# Procedure, shortened: (§4)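 Compound at 5 mM in 0.1 M HCl, pH 4.5 acetate buffer, pH 5.8/6.8/7.2 phosphate buffers, SGF (pH 1.2) and SIF (pH 6.8), prepared per Chinese Pharmacopoeia. Samples taken at 0-20 h and analyzed by HPLC-UV. k = 2.303×slope of log C versus time; t1/2 = 0.693/k.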
# [5] = Half life in 0.1 M HCl at 5 mM by HPLC analysis; format: physicochemical; procedure, shortened: as §4
# [6] = target: T1, Solute carrier family 15 member 1; assay: Substrate activity at PEPT1 in human Caco2 cells assessed as protein-mediated drug uptake at 0.5 mM measured after 10 mins in pH 6 HBSS buffer by UPLC-MS/MS analysis; format: ADME, cell-based; conditions: caco-2, pH 6, 10 min, 500 µM; procedure, shortened: as §3
# [7] = Cmax in Sprague-Dawley rat at 6 mg/kg, iv by UPLC-MS/MS analysis; format: ADME, organism-based; design: dose 6 mg/kg, route intravenous; conditions: in vivo
# Procedure, shortened: (§5)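 Male SD rats, 200-250 g, fasted 12 h with water, n=6. Oral dose of 12 mg/kg as JBP485 equivalent; dose-effect arms at 12 and 100 mg/kg. JBP485 given iv at 6 mg/kg as the reference. Jugular blood taken at 0.083-10 h. Plasma JBP485 by UPLC-MS/MS. Absolute F = (AUCpo×Div)/(AUCiv×Dpo)×100%, using AUC0-t.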
# [8] = Oral bioavailability in Sprague-Dawley rat at 12 mg/kg by UPLC-MS/MS analysis; format: ADME, organism-based; conditions: in vivo; procedure, shortened: as §5
# Rattus norvegicus [9] = assay: as §1, with “liver necrosis” for “hepatocellular edema”, “6.25” for “3.125”; format: functional, organism-based; procedure, shortened: as §2
# [10] = Tmax in Beagle dog at 12 mg/kg, po by UPLC-MS/MS analysis; format: ADME, organism-based, Canis lupus familiaris; conditions: in vivo
# Procedure, shortened: (§6)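 Male beagle dogs, 2 years old, 8–10 kg, dosed orally at 12 mg/kg (prodrug calculated as JBP485) in aqueous solution. Jugular blood taken 0.167–8 h into heparin, centrifuged, plasma JBP485 by UPLC-MS/MS; n=6.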
# [11] = Tmax in Sprague-Dawley rat assessed as JBP485 level at 100 mg/kg, po by LC-MS/MS analysis; format: ADME, organism-based; conditions: in vivo
# Procedure, shortened: (§7)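 Male SD rats (200–250 g) fasted 12 h, given JBP485 or prodrug (calculated as JBP485) orally at 12 or 100 mg/kg. Jugular blood sampled 0.083–10 h, plasma JBP485 by UPLC-MS/MS; n=6.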
# [12] = AUC (0 to t) in Sprague-Dawley rat assessed as JBP485 level at 100 mg/kg, po by LC-MS/MS analysis; format: ADME, organism-based; conditions: in vivo; procedure, shortened: as §5
# [13] = AUC (0 to t) in Sprague-Dawley rat at 6 mg/kg, iv by UPLC-MS/MS analysis; format: ADME, organism-based; conditions: in vivo; procedure, shortened: as §5
# [14] = AUC (0 to t) in Sprague-Dawley rat assessed as JBP485 level at 12 mg/kg, po by LC-MS/MS analysis; format: ADME, organism-based; conditions: in vivo; procedure, shortened: as §5
# [15] = Terminal half life in Beagle dog at 12 mg/kg, po by UPLC-MS/MS analysis; format: ADME, organism-based, Canis lupus familiaris; conditions: in vivo, read-out: beta t1/2 (converted); procedure, shortened: as §6
# [16] = Terminal half life in Sprague-Dawley rat assessed as JBP485 level at 12 mg/kg, po by LC-MS/MS analysis; format: ADME, organism-based; conditions: in vivo; procedure, shortened: as §7
# Rattus norvegicus [17] = assay: Anti-hepatitis activity in ANIT-induced Sprague-Dawley rat model of liver injury assessed as reduction in serum aspartate aminotransferase level at 6.25 to 12.5 mg/kg, ip administered 30 mins prior to ANIT challenge and subsequent dosing at 8, 22, 32, and 46 hrs post ANIT challenge and measured 48 hrs post ANIT challenge; format: functional, organism-based
# Procedure, shortened: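 ANIT (50 mg/kg ip, olive oil) cholestatic liver injury in male SD rats, 6 per group. Oral or ip dosing (UDCA 100 mg/kg po in CMC-Na) at 30 min before and 8, 22, 32 and 46 h after ANIT. Serum collected at 48 h from the abdominal aorta; ALT and AST activities measured with kits.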
# [18] = Cmax in Sprague-Dawley rat assessed as JBP485 level at 12 mg/kg, po by LC-MS/MS analysis; format: ADME, organism-based; design: dose 12 mg/kg, route oral; conditions: in vivo; procedure, shortened: as §5
Tmax [1],Drug uptake [3],half-life at 5000 µM [4],half-life at 5000 µM [5],Drug uptake [6],Cmax [7],bioavailability [8],Tmax [10],Tmax [11],AUCt [12],AUCt [13],AUCt [14],half-life [15],beta t1/2 [16],Cmax [18],SMILES,Activity (Rattus norvegicus [2]),Activity (Rattus norvegicus [9]),Activity (Rattus norvegicus [17])
0.57 h,Not Active,> 20 h,> 20 h,Active,–,–,–,–,–,–,–,–,–,–,CC(C)[C@H](N)C(=O)OC[C@@H]1NC(=O)[C@@H]2C[C@@H](O)CN2C1=O,Active,–,–
–,Not Active,> 20 h,> 20 h,Active,334.91 nM/ml,21%,1.5 h,1.5 h,324 µM·h,194 µM·h,81.4 nM/ml.hr,5.23 h,2.12 h,27.84 nM/ml,O=C1N[C@@H](CO)C(=O)N2C[C@H](O)C[C@@H]12,–,Active,Active
